One compound from ChEMBL document CHEMBL2429791, “Preparation of asymmetric urea derivatives that target prostate-specific membrane antigen for SPECT imaging” (J Med Chem, 2013) can be followed below.

The subject of data set [1] is Kidney. The data set can be described thus: Biodistribution in kidney of C.B.-17/Icr […] Jcl mouse xenografted with human LNCAP and PC3 cells at 25.9 MBq, iv after 3 hrs. The format is ADME, organism-based. The note with it: in vivo. The method in brief: (§1)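 ¹²⁵I-labelled tracer given iv by tail vein to mice (22–24 g) bearing LNCaP (left shoulder) and PC-3 (right shoulder) xenografts of about 5–10 mm, grown from 1–5 × 10⁶ cells in 1:1 Matrigel. n=4 per time point; decapitated at 2 min, 30 min, 1, 3, 6 h. Tissues weighed and counted; uptake as %ID/g, mean ± SD.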
(In general: In xenograft studies the graft and the host belong to different species.)

In data set [2] the test system is Nucleic Acid. In words: Ratio of drug level in human PC3 cells xenografted in C.B.-17/Icr +/+ Jcl mouse to muscle of C.B.-17/Icr +/+ Jcl mouse xenografted with human LNCAP and PC3 cells at 25.9 MBq, iv after 1 hr. It counts as ADME, organism-based. The note with it: in vivo. The method in brief:
(§2)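 Mice (22–24 g) carried PC-3 (right shoulder) and LNCaP (left shoulder) tumors, raised by injecting 1–5 × 10⁶ cells in 1:1 PBS/Matrigel and used at about 5–10 mm diameter. [¹²⁵I]-tracer was given via the tail vein, n=4 per time point, and mice were decapitated at 2 min, 30 min, 1, 3 or 6 h. Tissues were weighed and γ-counted as %ID/g. Tumor/blood and tumor/muscle ratios were taken from %ID/g, mean ± SD.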

The test system of data set [3] is Nucleic Acid. The data set can be described thus: Ratio of drug level in human PC3 cells xenografted in C.B.-17/Icr +/+ Jcl mouse to muscle of C.B.-17/Icr +/+ Jcl mouse xenografted with human LNCAP and PC3 cells at 25.9 MBq, iv after 30 mins. It counts as ADME, organism-based. The note with it: in vivo, 0.5 h. An outline of the steps: as §2
For data set [4], the system named is Kidney. In words: Biodistribution in kidney of C.B.-17/Icr +/+ Jcl mouse xenografted with human LNCAP and PC3 cells at 25.9 MBq, iv after 30 mins in presence of 2-PMPA. It counts as ADME, organism-based. To be noted: in vivo, 0.5 h. The method in brief: (§3)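 Blocking study: ¹²⁵I-labelled tracer coinjected iv by tail vein with 2-PMPA (50 mg/kg) in LNCaP/PC-3 xenograft-bearing mice (22–24 g). Mice decapitated 30 min after injection; tissues weighed and counted; uptake as %ID/g.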

Data set [5] is described as follows: Ratio of drug level in human LNCAP cells xenografted in C.B.-17/Icr +/+ Jcl mouse to blood of C.B.-17/Icr +/+ Jcl mouse xenografted with human LNCAP and PC3 cells at 25.9 MBq, iv after 1 hr. The note with it: LNCAP tumour xenograft relative to blood. The format is ADME, organism-based. An outline of the steps:
(§4)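 Tumor-to-blood and tumor-to-muscle ratios were calculated from %ID/g values in ¹²⁵I-tracer biodistribution in LNCaP/PC-3 xenografted mice. Tail-vein dosing, n=4 per time point, sacrifice at 2 min, 30 min, 1, 3 or 6 h.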

Another data set relates to Blood. In words: Biodistribution in blood of C.B.-17/Icr +/+ Jcl mouse xenografted with human LNCAP and PC3 cells at 25.9 MBq, iv after 3 hrs. The note with it: in vivo. The format is ADME, organism-based. The method in brief: as §1
Data set [6] deals with Nucleic Acid. The data set can be described thus: Ratio of drug level in human PC3 cells xenografted in C.B.-17/Icr +/+ Jcl mouse to muscle of C.B.-17/Icr +/+ Jcl mouse xenografted with human LNCAP and PC3 cells at 25.9 MBq, iv after 3 hrs. It counts as ADME, organism-based. The note with it: in vivo. The method in brief:
as §2

The test system of a further data set is Serum. In words: Drug degradation in C.B.-17/Icr +/+ Jcl mouse serum after 18 hrs. The format is ADME, cell-free. An outline of the steps:
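Serum came from heart blood of isoflurane-anesthetized male C.B.-17/Icr +/+ mice (20–22 g), centrifuged at 1,500 × g and stored at −80 °C. ¹²⁵I tracer was incubated in serum at 37 °C, then methanol was added. The sample was centrifuged at 5,000 × g, passed through a 0.45 μm filter, and analyzed by radio-HPLC for intact tracer versus degradation peaks.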

The test system of the next data set is Lung. The data set can be described thus: Biodistribution in lung of C.B.-17/Icr +/+ Jcl mouse xenografted with human LNCAP and PC3 cells at 25.9 MBq, iv after 2 mins. It counts as ADME, organism-based. The note with it: in vivo. An outline of the steps:
(§5)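 Radioiodinated (¹²⁵I) tracer given by tail-vein injection to mice bearing LNCaP (left shoulder) and PC-3 (right shoulder) xenografts, 22–24 g, grown to about 5–10 mm. Groups of n=4 were decapitated at 2 min, 30 min, 1 h, 3 h or 6 h. Tissues were weighed and counted, and uptake was expressed as %ID/g (mean ± SD).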

The test system of the next data set is Heart. In words: Biodistribution in heart of C.B.-17/Icr +/+ Jcl mouse xenografted with human LNCAP and PC3 cells at 25.9 MBq, iv after 1 hr. The format is ADME, organism-based. To be noted: in vivo. An outline of the steps: as §1
Data set [7] has as its system Thyroid gland. The data set can be described thus: Biodistribution in thyroid of C.B.-17/Icr +/+ Jcl mouse xenografted with human LNCAP and PC3 cells at 25.9 MBq, iv after 6 hrs. To be noted: in vivo. It counts as ADME, organism-based. An outline of the steps:
as §5

A further data set relates to Liver. In words: Biodistribution in liver of C.B.-17/Icr […] Jcl mouse xenografted with human LNCAP and PC3 cells at 25.9 MBq, iv after 2 mins. It counts as ADME, organism-based. The note with it: in vivo. The method in brief: as §1
For data set [8], the system named is Kidney. The data set can be described thus: Biodistribution in kidney of C.B.-17/Icr […] Jcl mouse xenografted with human LNCAP and PC3 cells at 25.9 MBq, iv after 6 hrs. The format is ADME, organism-based. To be noted: in vivo. An outline of the steps: as §1
The test system of another data set is Muscle tissue. The data set can be described thus: Biodistribution in muscle of C.B.-17/Icr +/+ Jcl mouse xenografted with human LNCAP and PC3 cells at 25.9 MBq, iv after 3 hrs. The note with it: in vivo. The format is ADME, organism-based. An outline of the steps:
as §5

In data set [9] the test system is Thyroid gland. The data set can be described thus: Biodistribution in thyroid of C.B.-17/Icr +/+ Jcl mouse xenografted with human LNCAP and PC3 cells at 25.9 MBq, iv after 30 mins. The format is ADME, organism-based. The note with it: in vivo, 0.5 h. The method in brief: as §5
The subject of a further data set is LNCaP. In words: Biodistribution in LNCAP cells in C.B.-17/Icr +/+ Jcl mouse xenografted with human LNCAP and PC3 cells at 25.9 MBq, iv after 30 mins in presence of 2-PMPA. It counts as ADME, organism-based. The note with it: in vivo, 0.5 h. The method in brief:
as §3

For data set [10], the system named is PC-3. The data set can be described thus: Biodistribution in PC3 cells in C.B.-17/Icr +/+ Jcl mouse xenografted with human LNCAP and PC3 cells at 25.9 MBq, iv after 1 hr. It counts as ADME, organism-based. To be noted: in vivo. The method in brief:
as §1

The next data set has as its system Stomach. In words: Biodistribution in stomach of C.B.-17/Icr +/+ Jcl mouse xenografted with human LNCAP and PC3 cells at 25.9 MBq, iv after 2 mins. The format is ADME, organism-based. The note with it: in vivo. The method in brief:
as §5

Data set [11] concerns PC-3. The data set can be described thus: Biodistribution in PC3 cells in C.B.-17/Icr +/+ Jcl mouse xenografted with human LNCAP and PC3 cells at 25.9 MBq, iv after 6 hrs. To be noted: in vivo. The format is ADME, organism-based. The method in brief:
as §1

For data set [12], the system named is Nucleic Acid. In words: Ratio of drug level in human LNCAP cells xenografted in C.B.-17/Icr +/+ Jcl mouse to muscle of C.B.-17/Icr +/+ Jcl mouse xenografted with human LNCAP and PC3 cells at 25.9 MBq, iv after 3 hrs. To be noted: in vivo. It counts as ADME, organism-based. An outline of the steps:
as §4

A word on the Kp: it is the ratio of the level in a tissue or fluid to that in plasma or blood.

In the case of `O=C(O)CC[C@H](NC(=O)N[C@@H](CSC1CC(=O)N(CCCC[C@H](NC(=O)CNC(=O)c2cccc([125I])c2)C(=O)O)C1=O)C(=O)O)C(=O)O` (stereo not given in full), the Drug uptake was 110 % ID/g with Kidney [1]; “Not Active” in the data set with Kidney [4]; 0.7 % ID/g in the data set with Blood; 6.8 % ID/g in the data set on Lung; 1.3 % ID/g with Heart; 0.02 %ID in the data set with Thyroid gland [7]. Moreover, the Drug uptake is 22.5 % ID/g with Liver; 97.1 % ID/g in the data set on Kidney [8]; 0.2 % ID/g in the data set on Muscle tissue; 0 %ID with Thyroid gland [9]; “Not Active” in the data set with LNCaP; 0.7 % ID/g in the data set on PC-3 [10]. Further, the Drug uptake in the data set with Stomach was 0.7 %ID/g; in the data set with PC-3 [11], 0.2 % ID/g. The Ratio is given as 1.6 with Nucleic Acid [2], 1.6 in the data set with Nucleic Acid [3], 1.5 in the data set on Nucleic Acid [6] and 49.4 with Nucleic Acid [12]. Further, in [5], the Kp at 1 h is 6.9. Besides, the Stability entry in the data set on Serum was “Unstable”.
